Test system: HEK-293T
Experiment: Multiplex assay against HEK293T
Type: toxicity, cell-based
Conditions: human
Summary of the method: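 Compound was added to live cells that had been stained at seeding with Hoechst33342, BioTracker Green Microtubule Cytoskeleton Dye, MitoTracker Red and Annexin V Alexa Fluor 680, and imaging followed on a CQ1 microscope at 37°C and 5% CO2. CellPathfinder machine-learning gating divided cells into Hoechst high-intensity objects or normal cells, normal cells into healthy, pyknosed or fragmented nuclei, and pyknosed cells into mitotic or apoptotic. Tubulin, mitochondrial-mass and membrane-permeability phenotypes are per cents of healthy-nucleus cells.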

[1] = 12 h, 1 µM, compound concentration 1 uM, replicate 1
[2] = 12 h, 1 µM, compound concentration 1 uM, replicate 2
[3] = 12 h, 10 µM, compound concentration 10 uM, replicate 1
[4] = 12 h, 10 µM, compound concentration 10 uM, replicate 2
[5] = 24 h, 1 µM, compound concentration 1 uM, replicate 1
[6] = 24 h, 1 µM, compound concentration 1 uM, replicate 2
[7] = 24 h, 10 µM, compound concentration 10 uM, replicate 1
[8] = 24 h, 10 µM, compound concentration 10 uM, replicate 2
[9] = 48 h, 1 µM, compound concentration 1 uM, replicate 1
[10] = 48 h, 1 µM, compound concentration 1 uM, replicate 2
[11] = 48 h, 10 µM, compound concentration 10 uM, replicate 1
[12] = 48 h, 10 µM, compound concentration 10 uM, replicate 2

SMILES: CSc1nc(NC2CCCC2)c([N+](=O)[O-])c(NC2CCCC2)n1 [GS-39783]
- Population Apoptotic (%) [1]: 45%
- Population Fragmented Nuclei (%) [1]: 11%
- Population Healthy Nuclei (%) [1]: 74%
- Population Hoechst High Intensity Objects (%) [1]: 8%
- Population Membrane Permeable-Phenotype (%) [1]: 0%
- Population Mitochondria Different-Phenotype (%) [1]: 41%
- Population Mitotic Cells (%) [1]: 54%
- Population Normal (%) [1]: 91%
- Population Pyknosed Nuclei (%) [1]: 14%
- Population Tubulin-Different-Phenotype (%) [1]: 30%
- Total Cell Count [1]: 346
- Population Apoptotic (%) [2]: 40%
- Population Fragmented Nuclei (%) [2]: 3%
- Population Healthy Nuclei (%) [2]: 85%
- Population Hoechst High Intensity Objects (%) [2]: 4%
- Population Mitochondria Different-Phenotype (%) [2]: 68%
- Population Mitotic Cells (%) [2]: 59%
- Population Normal (%) [2]: 95%
- Population Pyknosed Nuclei (%) [2]: 11%
- Population Tubulin-Different-Phenotype (%) [2]: 27%
- Total Cell Count [2]: 301
- Population Apoptotic (%) [3]: 29%
- Population Fragmented Nuclei (%) [3]: 6%
- Population Healthy Nuclei (%) [3]: 81%
- Population Hoechst High Intensity Objects (%) [3]: 6%
- Population Membrane Permeable-Phenotype (%) [3]: 0%
- Population Mitochondria Different-Phenotype (%) [3]: 50%
- Population Mitotic Cells (%) [3]: 70%
- Population Normal (%) [3]: 93%
- Population Pyknosed Nuclei (%) [3]: 12%
- Population Tubulin-Different-Phenotype (%) [3]: 40%
- Total Cell Count [3]: 449
- Population Apoptotic (%) [4]: 40%
- Population Fragmented Nuclei (%) [4]: 5%
- Population Healthy Nuclei (%) [4]: 84%
- Population Hoechst High Intensity Objects (%) [4]: 5%
- Population Mitochondria Different-Phenotype (%) [4]: 68%
- Population Mitotic Cells (%) [4]: 60%
- Population Normal (%) [4]: 94%
- Population Pyknosed Nuclei (%) [4]: 10%
- Population Tubulin-Different-Phenotype (%) [4]: 29%
- Total Cell Count [4]: 406
- Population Apoptotic (%) [5]: 30%
- Population Fragmented Nuclei (%) [5]: 12%
- Population Healthy Nuclei (%) [5]: 76%
- Population Hoechst High Intensity Objects (%) [5]: 7%
- Population Membrane Permeable-Phenotype (%) [5]: 0%
- Population Mitochondria Different-Phenotype (%) [5]: 25%
- Population Mitotic Cells (%) [5]: 69%
- Population Normal (%) [5]: 92%
- Population Pyknosed Nuclei (%) [5]: 11%
- Population Tubulin-Different-Phenotype (%) [5]: 19%
- Total Cell Count [5]: 492
- Population Apoptotic (%) [6]: 38%
- Population Fragmented Nuclei (%) [6]: 7%
- Population Healthy Nuclei (%) [6]: 84%
- Population Hoechst High Intensity Objects (%) [6]: 8%
- Population Mitochondria Different-Phenotype (%) [6]: 51%
- Population Mitotic Cells (%) [6]: 61%
- Population Normal (%) [6]: 91%
- Population Pyknosed Nuclei (%) [6]: 7%
- Total Cell Count [6]: 360
- Population Apoptotic (%) [7]: 27%
- Population Fragmented Nuclei (%) [7]: 11%
- Population Healthy Nuclei (%) [7]: 78%
- Population Hoechst High Intensity Objects (%) [7]: 5%
- Population Membrane Permeable-Phenotype (%) [7]: 1%
- Population Mitochondria Different-Phenotype (%) [7]: 30%
- Population Mitotic Cells (%) [7]: 72%
- Population Normal (%) [7]: 94%
- Population Pyknosed Nuclei (%) [7]: 10%
- Population Tubulin-Different-Phenotype (%) [7]: 30%
- Total Cell Count [7]: 553
- Population Apoptotic (%) [8]: 37%
- Population Fragmented Nuclei (%) [8]: 8%
- Population Healthy Nuclei (%) [8]: 83%
- Population Hoechst High Intensity Objects (%) [8]: 6%
- Population Membrane Permeable-Phenotype (%) [8]: 0%
- Population Mitochondria Different-Phenotype (%) [8]: 52%
- Population Mitotic Cells (%) [8]: 62%
- Population Normal (%) [8]: 93%
- Population Pyknosed Nuclei (%) [8]: 7%
- Population Tubulin-Different-Phenotype (%) [8]: 28%
- Total Cell Count [8]: 474
- Population Apoptotic (%) [9]: 35%
- Population Fragmented Nuclei (%) [9]: 15%
- Population Healthy Nuclei (%) [9]: 74%
- Population Hoechst High Intensity Objects (%) [9]: 3%
- Population Membrane Permeable-Phenotype (%) [9]: 1%
- Population Mitochondria Different-Phenotype (%) [9]: 22%
- Population Mitotic Cells (%) [9]: 64%
- Population Normal (%) [9]: 96%
- Population Pyknosed Nuclei (%) [9]: 9%
- Population Tubulin-Different-Phenotype (%) [9]: 22%
- Total Cell Count [9]: 775
- Population Apoptotic (%) [10]: 30%
- Population Fragmented Nuclei (%) [10]: 13%
- Population Healthy Nuclei (%) [10]: 77%
- Population Hoechst High Intensity Objects (%) [10]: 6%
- Population Membrane Permeable-Phenotype (%) [10]: 0%
- Population Mitochondria Different-Phenotype (%) [10]: 32%
- Population Mitotic Cells (%) [10]: 69%
- Population Normal (%) [10]: 93%
- Population Pyknosed Nuclei (%) [10]: 8%
- Population Tubulin-Different-Phenotype (%) [10]: 24%
- Total Cell Count [10]: 505
- Population Apoptotic (%) [11]: 17%
- Population Fragmented Nuclei (%) [11]: 14%
- Population Healthy Nuclei (%) [11]: 78%
- Population Hoechst High Intensity Objects (%) [11]: 3%
- Population Membrane Permeable-Phenotype (%) [11]: 1%
- Population Mitochondria Different-Phenotype (%) [11]: 27%
- Population Mitotic Cells (%) [11]: 82%
- Population Normal (%) [11]: 96%
- Population Pyknosed Nuclei (%) [11]: 7%
- Population Tubulin-Different-Phenotype (%) [11]: 21%
- Total Cell Count [11]: 856
- Population Apoptotic (%) [12]: 30%
- Population Fragmented Nuclei (%) [12]: 13%
- Population Healthy Nuclei (%) [12]: 77%
- Population Hoechst High Intensity Objects (%) [12]: 5%
- Population Membrane Permeable-Phenotype (%) [12]: 0%
- Population Mitochondria Different-Phenotype (%) [12]: 35%
- Population Mitotic Cells (%) [12]: 69%
- Population Normal (%) [12]: 94%
- Population Pyknosed Nuclei (%) [12]: 8%
- Total Cell Count [12]: 647

Reference: ChEMBL document CHEMBL5058577, “EUbOPEN Chemogenomics Library 2 (Multiplex)” (2022)
